CHRM4 antagonist: CHRM4 antagonism in calcium assay; CHO-hM4 cells, ACh EC80, Fluo-8 calcium fluorescence; inhibition, % at 3 µM; hit rate 0.73% among 360,000; AID 624125;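 active means inhibition above its plate's cutoff, the mean inhibition of sample wells plus 3 SD, cut at about 27% in these data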;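 further: 0% = acetylcholine EC80 with DMSO and 100% = DMSO without agonist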
Target sequence (P08173 whole entry, looked up): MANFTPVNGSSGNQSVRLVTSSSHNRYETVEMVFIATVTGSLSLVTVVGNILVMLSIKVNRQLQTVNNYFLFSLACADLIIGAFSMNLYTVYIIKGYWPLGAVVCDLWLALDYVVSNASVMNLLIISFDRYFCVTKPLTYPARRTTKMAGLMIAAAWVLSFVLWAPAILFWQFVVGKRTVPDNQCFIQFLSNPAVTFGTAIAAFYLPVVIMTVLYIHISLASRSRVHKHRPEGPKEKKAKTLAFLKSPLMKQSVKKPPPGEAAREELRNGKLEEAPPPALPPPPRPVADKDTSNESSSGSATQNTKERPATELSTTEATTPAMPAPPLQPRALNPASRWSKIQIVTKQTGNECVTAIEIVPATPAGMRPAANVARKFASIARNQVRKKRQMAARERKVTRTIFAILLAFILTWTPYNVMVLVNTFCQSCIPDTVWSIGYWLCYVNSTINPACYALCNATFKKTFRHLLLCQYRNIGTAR
M5 PAM: positive allosteric modulators of human muscarinic M5 receptor; AID 624038; hit rate 0.3% among 360,000; activation, % at 3 µM; CHO-K1 hM5, Fluo-8 calcium, ACh EC20 PAM; 0% = ACh EC20, 100% = ACh EC100; P08912;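 active means activation above the run cutoff, the mean activation of all test compounds plus 3 SD, cut at about 18% in these data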
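System: CHO-K1 hM5 cells. Reagent: acetylcholine, EC20 level. Compound dosing: single dose, 3 µM nominal final test concentration. Timing: Post-acetylcholine fluorescence recording 140 s. Detection: Fluo-8 calcium fluorescence. Read-out: % activation, ACh-normalized. Benchmarks: ACh EC20 and EC100 wells. Repeats: singlicate, one well per test compound.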
CHRM4 agonist: agonists of human muscarinic M4 receptor (CHRM4); P08173; CHO-K1 hM4/Gqi5, Fluo-8 calcium fluorescence; vehicle 0%, full acetylcholine response 100%; activation, % at 3 µM; hit rate 0.14% among 360,000; AID 624127;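 active means activation above the run mean over all test wells plus 3 SD, cut at about 32% in these data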;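 further: peak over basal fluorescence ratio per well then scaled between controls; 0% = DMSO wells and 100% = acetylcholine at EC100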
CHRM5 antagonist: CHRM5 antagonism in calcium assay. P08912. CHO-hM5 cells, Fluo-8 calcium fluorescence, ACh EC80. inhibition, % at 3 µM. hit rate 0.59% among 360,000. AID 624040;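 active means inhibition above a per-plate cutoff, the mean of that plate's test compounds plus 3 SD, cut at about 27% in these data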;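 further: 0% = acetylcholine EC80 with DMSO and 100% = DMSO without agonist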
M4 PAM: potentiates acetylcholine response at human M4 receptor | P08173 | CHO-K1 hM4/Gqi5, Fluo-8 calcium fluorescence, ACh EC20; 0% = ACh EC20, 100% = maximal ACh | activation, % at 3 µM | hit rate 0.4% among 360,000 | AID 624126;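 active means activation above its plate's cutoff, the mean activation of sample wells plus 3 SD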
M5 ag: agonists of human muscarinic M5 receptor (CHRM5); activation, % at 3 µM; CHO-K1 hM5 cells, Fluo-8 calcium fluorescence; 0% DMSO wells, 100% maximal acetylcholine response; P08912; hit rate 0.19% among 360,000;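 active means activation above the run's mean over test compounds plus 3 SD, cut at about 23% in these data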;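 further: signal is peak over basal fluorescence ratio across the kinetic read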
* marks the source's active call; other numbers are inactive results; ! = repeats disagree. Hits are enriched below; roughly 1.8% of the tested compounds scored in any of these assays.

`CCN(CC)C(=O)c1ccc(NC(=O)COC(=O)c2ccc(Cl)s2)cc1` gave CHRM4 antagonist 3, M5 PAM -8, CHRM4 agonist 4, CHRM5 antagonist 5, M4 PAM 0 and M5 ag 5.
Cc1nc2ccccc2c(=O)n1-c1cccc(O)c1 was read as CHRM4 antagonist -8, M5 PAM 9, CHRM4 agonist 1, CHRM5 antagonist 0, M4 PAM 17* and M5 ag -5.
Screening CCN1CCN(c2cn[nH]c(=O)c2Cl)CC1 returned CHRM4 antagonist 3, M5 PAM -1, CHRM4 agonist 1, CHRM5 antagonist 1, M4 PAM 4 and M5 ag -7.
For O=[N+]([O-])c1cc(O)c(O)c([N+](=O)[O-])c1 the results were CHRM4 antagonist 5, M5 PAM -4, CHRM4 agonist 1, CHRM5 antagonist 8, M4 PAM 0 and M5 ag 0.
CC(C)NC(=O)Cn1cc(C(=O)c2ccccc2F)c2ccccc21 was read as CHRM4 antagonist 1, M5 PAM 4, CHRM4 agonist 1, CHRM5 antagonist -10, M4 PAM 27* and M5 ag 4.
Screening CCCCn1nnnc1C(C1CC1)N1CCC2(CC1)C(=O)NCN2c1ccccc1 (stereo not drawn) returned CHRM4 antagonist -6, M5 PAM -4, CHRM4 agonist 6, CHRM5 antagonist 5, M4 PAM -7 and M5 ag 0.
For Fc1ccccc1CN1Cc2ccccc2-n2nncc2C1 the results were CHRM4 antagonist -5, M5 PAM -1, CHRM4 agonist 3, CHRM5 antagonist -7, M4 PAM -1 and M5 ag 2.
Screening CN(C)c1ccc(/C=C/[N+](=O)[O-])cc1 returned CHRM4 antagonist 11, M5 PAM -8, CHRM4 agonist 10, CHRM5 antagonist 55*, M4 PAM 1 and M5 ag 35*.
For CCC1CN1P(=O)(c1ccccc1)N1CC1CC (stereo not drawn) the results were CHRM4 antagonist 5, M5 PAM 8, CHRM4 agonist 1, CHRM5 antagonist 13, M4 PAM 6 and M5 ag 3.
CCOC(=O)C1(CCOc2ccccc2)CCN(C2Cc3ccccc3C2)CC1 was read as CHRM4 antagonist 3, M5 PAM -18, CHRM4 agonist 3, CHRM5 antagonist 32*, M4 PAM -17 and M5 ag -7.
`Clc1ccc2c(c1)C(OC1CN3CCC1CC3)c1ccccc1CS2` (stereo not drawn) gave CHRM4 antagonist 99*, M5 PAM -18, CHRM4 agonist 16, CHRM5 antagonist 99*, M4 PAM -42 and M5 ag -2.
`CCOC(=O)[C@]1(C#N)[C@@H]2C=CC(C(N)=O)=CN2[C@@H](C(N)=O)[C@@H]1c1ccc(F)cc1` gave CHRM4 antagonist -5, M5 PAM 0, CHRM4 agonist 1, CHRM5 antagonist 6, M4 PAM 24 and M5 ag -5.
`O=C(COc1ccc(Cl)cc1)N(c1ccccc1Cl)C1CN2CCC1CC2` (stereo not drawn) gave CHRM4 antagonist 11, M5 PAM -32, CHRM4 agonist 6, CHRM5 antagonist 12, M4 PAM -39 and M5 ag -19.
Screening COC(=O)C1=C(c2cccc(C#N)c2)C[C@@H]2CC[C@H]1N2C(=O)NCCCOC(C)C returned CHRM4 antagonist -3, M5 PAM 6, CHRM4 agonist 0, CHRM5 antagonist 6, M4 PAM 4 and M5 ag 0.
Screening CCC(C)NC(=O)CN1C(=O)CN=C(c2ccccc2)c2ccccc21 (stereo not drawn) returned CHRM4 antagonist 1, M5 PAM 0, CHRM4 agonist 1, CHRM5 antagonist 4, M4 PAM -1 and M5 ag -3.
For COc1ccccc1N1CCN(CCc2c[nH]c3cc4c(cc23)OCO4)CC1 the results were CHRM4 antagonist -36, M5 PAM -2, CHRM4 agonist 16, CHRM5 antagonist 6, M4 PAM 2 and M5 ag -4.
CC(C)N(CCC(C(N)=O)(c1ccccc1)c1ccccn1)C(C)C (stereo not drawn) was read as CHRM4 antagonist 22, M5 PAM -18, CHRM4 agonist 0, CHRM5 antagonist 39*!, M4 PAM -16 and M5 ag -2.
COC(=O)C1=C(c2ccc(C(C)=O)cc2)C[C@@H]2CC[C@H]1N2C(=O)N1CCC(C)CC1 was read as CHRM4 antagonist 3, M5 PAM -7, CHRM4 agonist -1, CHRM5 antagonist 10, M4 PAM 0 and M5 ag -5.
For COC(=O)C1=C(c2ccc(F)cc2OCc2ccccc2)C[C@@H]2CC[C@H]1N2C(=O)N1CCC(O)(c2ccc(Cl)cc2)CC1 the results were CHRM4 antagonist -4, M5 PAM -4, CHRM4 agonist 2, CHRM5 antagonist 8, M4 PAM 13 and M5 ag 2.
Screening C#CC[N+]1(C)[C@@H]2CC(OC(=O)C(CO)c3ccccc3)C[C@H]1C(O)C2 (stereo partly drawn) returned CHRM4 antagonist 98*, M5 PAM -22, CHRM4 agonist 0, CHRM5 antagonist 98*, M4 PAM -16 and M5 ag -9.
For CC1(C)OC(c2ccccc2)=C/C(=C/C=C2C(=O)NC(=O)NC2=O)O1 the results were CHRM4 antagonist 3, M5 PAM -19, CHRM4 agonist 20, CHRM5 antagonist 14, M4 PAM -8 and M5 ag 75*.
O=C(OC1CCN(CCCl)CC1)C(c1ccccc1)c1ccccc1 was read as CHRM4 antagonist 57*, M5 PAM -19, CHRM4 agonist 2, CHRM5 antagonist 64*, M4 PAM -18 and M5 ag -1.
`CCOC(=O)[C@]12Cc3cc(Cl)ccc3[C@H]1N(C1CCCCC1)C(=O)c1cc(OC)ccc12` gave CHRM4 antagonist 77*, M5 PAM 6, CHRM4 agonist 1, CHRM5 antagonist 18, M4 PAM -9 and M5 ag 51*.
O=[N+]([O-])c1cc(-n2cnnn2)c(O)c([N+](=O)[O-])c1 was read as CHRM4 antagonist 3, M5 PAM 10, CHRM4 agonist 1, CHRM5 antagonist 4, M4 PAM 30* and M5 ag 1.
`Brc1ccc(-[n+]2c(-c3ccccc3)cc(-c3ccccc3)cc2-c2ccccc2)cc1` gave CHRM4 antagonist 40*, M5 PAM -41, CHRM4 agonist 2, CHRM5 antagonist 25, M4 PAM -12 and M5 ag -9.
